Measurements published in paper PMC2735267 (Neuropharmacology, 2009).
Like-named read-outs stand apart in the source and are kept apart here. Marks after values point to notes of the source that are not given here.

Tests used:
[1] = test system: C57BL/6J mice; test: 3-IC-induced hypothermia; type: in vivo, mouse
[2] = test system: [125I]epibatidine binding sites (β2*- and β4*-nAChR); set-up: species or system C57BL/6J mice; details: inferior colliculus, wild-type
[3] = biological target: β2*-nAChR (Mus musculus, UniProt O70174+Q9ERK7); test: biochemical; type: binding, C57BL/6J mice; details: read-out: [125I]epibatidine (β4 -/-) Ki; inferior colliculi, β4-/- mice; 200 pM ligand
Sequence of β2*-nAChR (O70174 31-629): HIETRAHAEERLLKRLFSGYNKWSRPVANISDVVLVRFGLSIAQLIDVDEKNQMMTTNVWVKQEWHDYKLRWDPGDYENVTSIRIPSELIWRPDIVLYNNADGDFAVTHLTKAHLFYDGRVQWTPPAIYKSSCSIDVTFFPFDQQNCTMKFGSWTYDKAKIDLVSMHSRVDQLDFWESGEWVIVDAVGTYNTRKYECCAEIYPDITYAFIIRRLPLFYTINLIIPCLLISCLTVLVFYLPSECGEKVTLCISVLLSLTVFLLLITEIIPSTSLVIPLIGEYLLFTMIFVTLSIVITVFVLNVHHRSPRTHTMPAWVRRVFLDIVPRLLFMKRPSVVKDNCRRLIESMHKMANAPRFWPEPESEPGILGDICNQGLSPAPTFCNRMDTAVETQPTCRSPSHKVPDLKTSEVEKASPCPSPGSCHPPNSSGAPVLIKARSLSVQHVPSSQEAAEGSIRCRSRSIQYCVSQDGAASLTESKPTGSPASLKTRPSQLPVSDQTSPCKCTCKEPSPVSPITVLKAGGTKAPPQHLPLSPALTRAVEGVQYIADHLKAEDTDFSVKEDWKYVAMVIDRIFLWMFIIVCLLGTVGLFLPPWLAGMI
Sequence of β2*-nAChR (Q9ERK7 26-501): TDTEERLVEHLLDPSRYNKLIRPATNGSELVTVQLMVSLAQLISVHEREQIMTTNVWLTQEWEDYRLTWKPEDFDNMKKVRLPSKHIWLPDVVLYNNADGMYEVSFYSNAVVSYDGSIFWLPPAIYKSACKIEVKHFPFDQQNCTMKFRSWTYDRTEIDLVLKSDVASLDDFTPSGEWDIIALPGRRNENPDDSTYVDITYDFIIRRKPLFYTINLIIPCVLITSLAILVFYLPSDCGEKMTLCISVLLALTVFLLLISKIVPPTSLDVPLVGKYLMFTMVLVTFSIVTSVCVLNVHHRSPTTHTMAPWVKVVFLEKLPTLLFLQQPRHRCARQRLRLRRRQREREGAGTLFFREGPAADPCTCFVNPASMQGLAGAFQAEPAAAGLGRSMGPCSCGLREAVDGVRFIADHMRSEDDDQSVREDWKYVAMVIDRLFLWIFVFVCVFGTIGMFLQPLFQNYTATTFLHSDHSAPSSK

[4] = biological target: human α4β2; details: read-out: Ki human α4β2; expressed in Xenopus oocytes; ref Slater et al., 2003; cited from earlier work
[5] = test system: [3H]dopamine release; details: read-out: EC50 [3H]dopamine release; rat striatal synaptosomes; ref Abin-Carriquiry et al., 2006; cited from earlier work
[6] = test system: cytisine-sensitive [125I]epibatidine binding sites; type: in vivo, DBA/2J mice; details: for Cytisine-sensitive [125I]epibatidine binding: 3-IC 0.2 mg/kg/h iv 7 days; for Cytisine-sensitive [125I]epibatidine binding % change: 3-IC 0.2 mg/kg/h iv 7 days vs saline
[7] = biological target: β4*-nAChR (Mus musculus, UniProt Q8R493+Q8R4G9); test: biochemical; type: binding, C57BL/6J mice; details: read-out: [125I]epibatidine (β2 -/-) Ki; inferior colliculi, β2-/- mice; 200 pM ligand
Sequence of β4*-nAChR (Q8R493 21-495): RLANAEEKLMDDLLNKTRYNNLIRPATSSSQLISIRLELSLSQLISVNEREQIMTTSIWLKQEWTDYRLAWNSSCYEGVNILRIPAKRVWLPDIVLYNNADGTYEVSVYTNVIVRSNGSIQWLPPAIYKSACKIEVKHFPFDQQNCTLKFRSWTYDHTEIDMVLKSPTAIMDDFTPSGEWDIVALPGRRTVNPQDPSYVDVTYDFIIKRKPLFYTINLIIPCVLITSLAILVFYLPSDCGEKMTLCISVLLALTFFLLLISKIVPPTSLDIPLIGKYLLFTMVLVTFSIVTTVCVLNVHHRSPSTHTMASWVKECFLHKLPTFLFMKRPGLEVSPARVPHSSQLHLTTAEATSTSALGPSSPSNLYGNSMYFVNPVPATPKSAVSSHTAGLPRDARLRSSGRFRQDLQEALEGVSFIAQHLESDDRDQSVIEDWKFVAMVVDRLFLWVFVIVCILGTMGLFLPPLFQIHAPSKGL
Sequence of β4*-nAChR (Q8R4G9 26-499): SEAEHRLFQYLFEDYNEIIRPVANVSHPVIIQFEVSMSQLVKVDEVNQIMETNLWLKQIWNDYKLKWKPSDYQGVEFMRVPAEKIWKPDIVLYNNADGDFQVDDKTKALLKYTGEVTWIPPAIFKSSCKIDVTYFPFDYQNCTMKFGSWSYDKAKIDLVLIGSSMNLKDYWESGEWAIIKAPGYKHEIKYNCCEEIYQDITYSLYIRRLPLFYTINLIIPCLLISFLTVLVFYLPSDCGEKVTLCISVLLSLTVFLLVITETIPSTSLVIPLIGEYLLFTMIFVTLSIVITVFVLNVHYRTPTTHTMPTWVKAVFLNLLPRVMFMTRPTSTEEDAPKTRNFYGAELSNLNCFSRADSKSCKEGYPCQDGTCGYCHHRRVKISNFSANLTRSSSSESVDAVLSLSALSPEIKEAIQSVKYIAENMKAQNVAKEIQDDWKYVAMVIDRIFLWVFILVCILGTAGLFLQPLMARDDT

[8] = biological target: α4β2* receptors; details: read-out: Ki α4β2* receptors in rat brain; ref Abin-Carriquiry et al., 2006; cited from earlier work
[9] = test system: β4 null mutant mice; test: 3-IC-induced hypothermia in β4 null mutant and wild-type mice; type: in vivo, mouse; details: 0.2 mg/kg ip
Procedure, shortened: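 Null mutants were backcrossed onto C57BL/6J for at least 10 generations, genotyped from tail DNA, and compared with wild-type mice (β2-/- n = 5; β4-/- n = 5). Test compound was given at 0.2 mg/kg IP in 10 µl/g body weight. Rectal temperature was taken every 5 minutes with a peanut-oil-lubricated probe inserted 1.5 cm. Data are mean ± SEM, analysed by repeated-measures ANOVA (time × genotype).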

[10] = dorsolateral geniculate nucleus
[11] = superior colliculus (optic nerve)
[12] = superior colliculus (sup. gray)

## O=c1c(I)ccc2n1C[C@@H]1CNC[C@H]2C1 [3-IC, 3-iodocytisine]
[1]; 0.2 mg/kg ip acute
  decrease of basal temperature: 9.2 ± 1.13 °C
[1]; 1 mg/kg ip
  maximal temperature decrease: 13.3 ± 0.9 °C
[1]; hexamethonium experiment, 3-IC 0.2 mg/kg
  maximal 3-IC-induced hypothermia after saline pretreatment: 9.25 ± 0.76 °C
[1]; ip, maximal drop in temperature
  ED50 for hypothermia: 0.16 ± 0.03 mg/kg
[1]; mecamylamine experiment, 3-IC 0.2 mg/kg ip
  3-IC-induced hypothermia after saline pretreatment: 9.25 ± 0.76 °C
[2]
  difference in affinity for the two [125I]epibatidine binding sites: 1.6 fold
[3]
  Ki: 0.128 ± 0.003 nM
[4]
  Ki: 0.7 nM
[5]
  EC50: 11 nM
[6]; anterior olfactory nucleus
  Cytisine-sensitive [125I]epibatidine binding: 16.1 ± 1.4 fmol/mg
  Cytisine-sensitive [125I]epibatidine binding % change: 53.5%
[6]; anteromedial thalamic nucleus
  Cytisine-sensitive [125I]epibatidine binding: 50.3 ± 4.0 fmol/mg
  Cytisine-sensitive [125I]epibatidine binding % change: -0.8%
[6]; caudate putamen
  Cytisine-sensitive [125I]epibatidine binding: 20.3 ± 1.9 fmol/mg
  Cytisine-sensitive [125I]epibatidine binding % change: 68.3 * %
[6]; cingulate cortex
  Cytisine-sensitive [125I]epibatidine binding: 23.6 ± 1.5 fmol/mg
  Cytisine-sensitive [125I]epibatidine binding % change: 42.0%
[6]; dentate gyrus (granular layer)
  Cytisine-sensitive [125I]epibatidine binding: 12.3 ± 0.6 fmol/mg
  Cytisine-sensitive [125I]epibatidine binding % change: 46.8 * %
[6]; [10]
  Cytisine-sensitive [125I]epibatidine binding: 70.7 ± 3.9 fmol/mg
  Cytisine-sensitive [125I]epibatidine binding % change: 9.7%
[6]; dorsomedial thalamic nucleus
  Cytisine-sensitive [125I]epibatidine binding: 52.9 ± 5.2 fmol/mg
  Cytisine-sensitive [125I]epibatidine binding % change: -4.5%
[6]; fasciculus retroflexus
  Cytisine-sensitive [125I]epibatidine binding: 40.2 ± 4.0 fmol/mg
  Cytisine-sensitive [125I]epibatidine binding % change: 1.0%
[6]; hippocampus (CA1-3)
  Cytisine-sensitive [125I]epibatidine binding: 9.0 ± 0.2 fmol/mg
  Cytisine-sensitive [125I]epibatidine binding % change: 56.3 *** %
[6]; inferior colliculus (central)
  Cytisine-sensitive [125I]epibatidine binding: 12.2 ± 2.5 fmol/mg
  Cytisine-sensitive [125I]epibatidine binding % change: 97.2 * %
[6]; inferior colliculus (dorsal)
  Cytisine-sensitive [125I]epibatidine binding: 22.8 ± 2.1 fmol/mg
  Cytisine-sensitive [125I]epibatidine binding % change: 68.7 * %
[6]; inferior colliculus (external)
  Cytisine-sensitive [125I]epibatidine binding: 16.8 ± 2.1 fmol/mg
  Cytisine-sensitive [125I]epibatidine binding % change: 88.9 * %
[6]; interpeduncular nucleus
  Cytisine-sensitive [125I]epibatidine binding: 194.7 ± 42.8 fmol/mg
  Cytisine-sensitive [125I]epibatidine binding % change: -0.6%
[6]; medial geniculate nucleus
  Cytisine-sensitive [125I]epibatidine binding: 49.4 ± 8.2 fmol/mg
  Cytisine-sensitive [125I]epibatidine binding % change: 27.2%
[6]; medial habenula
  Cytisine-sensitive [125I]epibatidine binding: 171.3 ± 36.4 fmol/mg
  Cytisine-sensitive [125I]epibatidine binding % change: 52.6%
[6]; nucleus accumbens
  Cytisine-sensitive [125I]epibatidine binding: 15.9 ± 2.1 fmol/mg
  Cytisine-sensitive [125I]epibatidine binding % change: 91.8 * %
[6]; olfactory tubercle
  Cytisine-sensitive [125I]epibatidine binding: 14.5 ± 1.6 fmol/mg
  Cytisine-sensitive [125I]epibatidine binding % change: 83.5 * %
[6]; optic tract
  Cytisine-sensitive [125I]epibatidine binding: 15.1 ± 2.9 fmol/mg
  Cytisine-sensitive [125I]epibatidine binding % change: 126.2%
[6]; optic tract, listed as 3-iodocytisine
  Cytisine-sensitive [125I]epibatidine binding % change: 126.2 * %
[6]; parietal cortex (layers 1-3)
  Cytisine-sensitive [125I]epibatidine binding: 9.1 ± 1.0 fmol/mg
  Cytisine-sensitive [125I]epibatidine binding % change: 71.7 * %
[6]; parietal cortex (layers 4-6)
  Cytisine-sensitive [125I]epibatidine binding: 19.0 ± 1.6 fmol/mg
  Cytisine-sensitive [125I]epibatidine binding % change: 79.7 * %
[6]; retrosplenial Cortex
  Cytisine-sensitive [125I]epibatidine binding: 26.6 ± 2.7 fmol/mg
  Cytisine-sensitive [125I]epibatidine binding % change: 35.6%
[6]; subiculum
  Cytisine-sensitive [125I]epibatidine binding: 41.7 ± 3.8 fmol/mg
  Cytisine-sensitive [125I]epibatidine binding % change: 27.8%
[6]; substantia nigra
  Cytisine-sensitive [125I]epibatidine binding: 43.6 ± 7.3 fmol/mg
  Cytisine-sensitive [125I]epibatidine binding % change: 38.0%
[6]; [11]
  Cytisine-sensitive [125I]epibatidine binding: 47.3 ± 2.2 fmol/mg
  Cytisine-sensitive [125I]epibatidine binding % change: 60.6 *** %
[6]; [12]
  Cytisine-sensitive [125I]epibatidine binding: 51.2 ± 4.4 fmol/mg
  Cytisine-sensitive [125I]epibatidine binding % change: 50.2 ** %
[6]; ventral tegmental area
  Cytisine-sensitive [125I]epibatidine binding: 25.1 ± 1.5 fmol/mg
  Cytisine-sensitive [125I]epibatidine binding % change: 45.2%
[6]; ventral tegmental area, listed as 3-iodocytisine
  Cytisine-sensitive [125I]epibatidine binding % change: 45.2 * %
[6]; ventromedial thalamic nucleus
  Cytisine-sensitive [125I]epibatidine binding: 50.7 ± 1.5 fmol/mg
  Cytisine-sensitive [125I]epibatidine binding % change: -0.8%
[6]; zona incerta
  Cytisine-sensitive [125I]epibatidine binding: 13.7 ± 1.2 fmol/mg
  Cytisine-sensitive [125I]epibatidine binding % change: 55.3 * %
[7]
  Ki: 0.25 ± 0.04 nM
[8]
  Ki: 0.17 nM
[9]; β4+/+ mice
  maximal hypothermia: 7.9 ± 0.3 °C
[9]; β4-/- mice
  maximal hypothermia: 2.9 ± 0.4 °C
